Assay results: ChEMBL document CHEMBL1142436, “Design and synthesis of 4-substituted indolo[3,2-e][1,2,3]triazolo[1,5-a]pyrimidine derivatives with antitumor activity” (2008)

How the values were obtained:
Type in all cases: functional
[1] = test system: LOX IMVI; assay: Growth inhibition of human LOXIMVI cells after 48 hrs
How it was run: (§1)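 NCI ~60-line screen. Cells were grown in RPMI 1640 with 5% FBS and 2 mM L-glutamine and plated at 5000–40000 cells/well. After a 24 h preincubation, five drug concentrations from DMSO stocks were added for 48 h at 37 °C. Cells were TCA-fixed, stained with SRB and read at 515 nm. GI50 was taken from time-zero and control absorbances and reported as pGI50.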

[2] = test system: K562; assay: Growth inhibition of human K562 cells after 48 hrs; details: K562, 48 h; how it was run: as §1
[3] = test system: UACC-257; assay: Growth inhibition of human UACC257 cells after 48 hrs; details: UACC-257, 48 h
How it was run: (§2)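 NCI 60-line screen: cells in RPMI 1640 with 5% FBS and 2 mM L-glutamine, plated at 5000–40000 cells/well, grown 24 h (37 °C, 5% CO₂), then exposed to five 10-fold or ½-log dilutions (DMSO stock) for 48 h. Fixed with TCA (final 10% for adherent cells, 16% for suspension cells), then SRB stained with absorbance at 515 nm. GI50 from percentage growth relative to time-zero and control wells.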

[4] = test system: SF-268; assay: Growth inhibition of human SF268 cells after 48 hrs; details: SF-268, 48 h; how it was run: as §1
[5] = test system: SF-539; assay: Growth inhibition of human SF539 cells after 48 hrs; details: SF-539, 48 h; how it was run: as §1
[6] = test system: OVCAR-8; assay: Growth inhibition of human OVCAR8 cells after 48 hrs; details: OVCAR-8, 48 h; how it was run: as §1
[7] = test system: NCI-H460; assay: Growth inhibition of human NCI-H460 cells after 48 hrs; details: NCI-H460, 48 h; how it was run: as §1
[8] = test system: MCF7; assay: Growth inhibition of human MCF7 cells after 48 hrs; details: MCF7, 48 h; how it was run: as §1
[9] = test system: OVCAR-5; assay: Growth inhibition of human OVCAR5 cells after 48 hrs; details: OVCAR-5, 48 h; how it was run: as §1
[10] = test system: SF-295; assay: Growth inhibition of human SF295 cells after 48 hrs; details: SF-295, 48 h; how it was run: as §1
[11] = test system: COLO 205; assay: Growth inhibition of human COLO205 cells after 48 hrs; details: COLO 205, 48 h; how it was run: as §1
[12] = test system: NCI-H23; assay: Growth inhibition of human NCI-H23 cells after 48 hrs; how it was run: as §1
[13] = test system: UACC-62; assay: Growth inhibition of human UACC62 cells after 48 hrs; details: UACC-62, 48 h; how it was run: as §2
[14] = test system: HCT-116; assay: Growth inhibition of human HCT116 cells after 48 hrs; details: HCT-116, 48 h; how it was run: as §1
[15] = test system: HCC 2998; assay: Growth inhibition of human HCC2998 cells after 48 hrs; details: HCC 2998, 48 h; how it was run: as §1
[16] = test system: SK-MEL-5; assay: Growth inhibition of human SK-MEL5 cells after 48 hrs; details: SK-MEL-5, 48 h; how it was run: as §1
[17] = test system: HCT-15; assay: Growth inhibition of human HCT15 cells after 48 hrs; details: HCT-15, 48 h; how it was run: as §1
[18] = test system: M14; assay: Growth inhibition of human M14 cells after 48 hrs; details: M14, 48 h; how it was run: as §1
[19] = test system: MDA-MB-231; assay: Growth inhibition of human MDA-MB-231 cells after 48 hrs; details: MDA-MB-231, 48 h; how it was run: as §1
[20] = test system: KM12; assay: Growth inhibition of human KM12 cells after 48 hrs; details: KM12, 48 h; how it was run: as §1
[21] = test system: 786-0; assay: Growth inhibition of human 786-0 cells after 48 hrs; details: 786-0, 48 h; how it was run: as §1
[22] = test system: HL-60; assay: Growth inhibition of human HL60 cells after 48 hrs; details: HL-60, 48 h; how it was run: as §1
[23] = test system: RXF 393; assay: Growth inhibition of human RXF393 cells after 48 hrs; details: RXF 393, 48 h; how it was run: as §1
[24] = test system: SW-620; assay: Growth inhibition of human SW620 cells after 48 hrs; details: SW-620, 48 h; how it was run: as §2
[25] = test system: OVCAR-3; assay: Growth inhibition of human OVCAR-3 cells after 48 hrs; details: OVCAR-3, 48 h; how it was run: as §1
[26] = test system: HOP-92; assay: Growth inhibition of human HOP92 cells after 48 hrs; details: HOP-92, 48 h; how it was run: as §1
[27] = test system: NCI/ADR-RES; assay: Growth inhibition of human NCI/ADR-RES cells after 48 hrs; how it was run: as §1
[28] = test system: NCI-H226; assay: Growth inhibition of human NCI-H226 cells after 48 hrs; details: NCI-H226, 48 h; how it was run: as §1
[29] = test system: EKVX; assay: Growth inhibition of human EKVX cells after 48 hrs; how it was run: as §1
[30] = test system: HT-29; assay: Growth inhibition of human HT29 cells after 48 hrs; details: HT-29, 48 h; how it was run: as §1
[31] = test system: DU-145; assay: Growth inhibition of human DU145 cells after 48 hrs; details: DU-145, 48 h; how it was run: as §1
[32] = read-out: Log LC50 (the source's name) (converted)

SMILES: Cn1c2ccccc2c2c(=O)n(CCCC(=O)NCCc3c[nH]cn3)c3c(-c4ccccc4)nnn3c21
- GI50 [1]: 11.2 µM
- LC50 (lethal concentration, 50% cell kill) [1]: 46.8 µM
- TGI ([1]; read-out: pTGI (converted)): 22.9 µM
- GI50 [2]: 8.91 µM
- LC50 [2]: > 50.1 µM
- TGI ([2]; read-out: pTGI (converted)): 26.9 µM
- GI50 [3]: 12 µM
- LC50 [3]: 38.9 µM
- TGI ([3]; read-out: pTGI (converted)): 21.4 µM
- GI50 [4]: 11.7 µM
- CC50 [4, 32]: > 50.1 µM
- TGI ([4]; read-out: pTGI (converted)): 31.6 µM
- GI50 [5]: 9.33 µM
- LC50 (concentration killing 50% of cells) [5]: 31.6 µM
- TGI ([5]; read-out: pTGI (converted)): 17.4 µM
- GI50 [6]: 10 µM
- LC50 [6]: 42.7 µM
- TGI ([6]; read-out: pTGI (converted)): 20.9 µM
- GI50 [7]: 11 µM
- LC50 [7]: > 50.1 µM
- TGI ([7]; read-out: pTGI (converted)): 24.5 µM
- GI50 [8]: 12.9 µM
- LC50 [8]: > 50.1 µM
- TGI ([8]; read-out: pTGI (converted)): 30.2 µM
- GI50 [9]: 11 µM
- LC50 (concentration killing 50% of cells) [9]: 38 µM
- TGI ([9]; read-out: pTGI (converted)): 20.4 µM
- GI50 [10]: 9.12 µM
- LC50 [10]: 34.7 µM
- TGI ([10]; read-out: pTGI (converted)): 17.8 µM
- GI50 [11]: 8.51 µM
- LC50 [11]: 44.7 µM
- TGI ([11]; read-out: pTGI (converted)): 19.5 µM
- TGI ([12]; Homo sapiens, NCI-H23, 48 h, read-out: pTGI (converted)): 46.8 µM
- CC50 [12, 32]: 13.2 µM
- GI50 [13]: 9.77 µM
- LC50 [13]: 31.6 µM
- TGI ([13]; read-out: pTGI (converted)): 17.8 µM
- GI50 [14]: 5.89 µM
- LC50 [14]: 32.4 µM
- TGI ([14]; read-out: pTGI (converted)): 13.8 µM
- GI50 [15]: 9.55 µM
- LC50 [15]: 40.7 µM
- TGI ([15]; read-out: pTGI (converted)): 20 µM
- GI50 [16]: 9.12 µM
- LC50 [16]: 32.4 µM
- TGI ([16]; read-out: pTGI (converted)): 17 µM
- GI50 [17]: 14.5 µM
- LC50 [17]: > 50.1 µM
- TGI ([17]; read-out: pTGI): 43.7 µM
- GI50 [18]: 12 µM
- LC50 [18]: 49 µM
- TGI ([18]; read-out: pTGI (converted)): 24.5 µM
- GI50 [19]: 9.33 µM
- LC50 (concentration killing 50% of cells) [19]: 37.2 µM
- TGI ([19]; read-out: pTGI (converted)): 18.6 µM
- GI50 [20]: 8.13 µM
- LC50 [20]: 35.5 µM
- TGI ([20]; read-out: pTGI (converted)): 17 µM
- GI50 [21]: 2.19 µM
- LC50 [21]: 26.9 µM
- TGI ([21]; read-out: pTGI (converted)): 8.13 µM
- GI50 [22]: 11.7 µM
- LC50 [22]: > 50.1 µM
- TGI ([22]; read-out: pTGI (converted)): 28.2 µM
- GI50 [23]: 7.41 µM
- LC50 [23]: 44.7 µM
- TGI ([23]; read-out: pTGI (converted)): 18.2 µM
- GI50 [24]: 12.9 µM
- LC50 (lethal concentration, 50% cell kill) [24]: > 50.1 µM
- TGI ([24]; read-out: pTGI (converted)): 30.2 µM
- GI50 [25]: 8.32 µM
- LC50 [25]: 31.6 µM
- TGI ([25]; read-out: pTGI (converted)): 16.2 µM
- GI50 [26]: 1.35 µM
- LC50 [26]: 44.7 µM
- TGI ([26]; read-out: pTGI (converted)): 5.5 µM
- GI50 [27]: > 50.1 µM
- LC50 (concentration killing 50% of cells) [27]: > 50.1 µM
- TGI ([27]; read-out: pTGI (converted)): > 50.1 µM
- GI50 [28]: > 50.1 µM
- CC50 [28, 32]: > 50.1 µM
- TGI ([28]; read-out: pTGI): > 50.1 µM
- GI50 [29]: 10 µM
- LC50 [29]: > 50.1 µM
- TGI ([29]; read-out: pTGI (converted)): 24 µM
- GI50 [30]: 8.51 µM
- LC50 (concentration killing 50% of cells) [30]: 37.2 µM
- TGI ([30]; read-out: pTGI (converted)): 17.8 µM
- GI50 [31]: 6.92 µM
- LC50 [31]: 27.5 µM
- TGI ([31]; read-out: pTGI (converted)): 13.8 µM
